According to PMC10692477 (Acta Pharmaceutica Sinica. B, 2023):
Values belong to the molecule of their own block, whether it stands above or below them.

Experiments:
BaF3/TEL-AXL cells = test: BaF3/TEL-AXL cell viability; format: cell-based; details: 48 h, read-out: IC50 Cell viability
AXL signaling pathway = test: GAS6-stimulated AXL signaling in NCI-H1299 cells, Western blot; format: cell-based; details: NCI-H1299, 1 h treatment, GAS6 500 ng/mL 15 min
Procedure, shortened: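 NCI-H1299 cells in exponential growth were serum-deprived for 24 h, then given the test compound for 1 h and stimulated with GAS6 500 ng/mL for 15 min. Lysis was in 1× SDS sample buffer, followed by 10% SDS-PAGE and nitrocellulose transfer.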

[1] = tested on: BaF3/TEL-AXL mouse xenograft; test: BaF3/TEL-AXL cell-derived mouse xenograft model
[2] = Pharmacokinetics in ICR mice; format: in vivo; details: mouse, serum
AXL kinase = target: T1, AXL kinase (Homo sapiens, UniProt P30530); test: AXL kinase inhibition, ELISA; format: biochemical; details: IC50 AXL kinase, ELISA; mean ± SD of two independent experiments
T1 sequence (P30530 26-894): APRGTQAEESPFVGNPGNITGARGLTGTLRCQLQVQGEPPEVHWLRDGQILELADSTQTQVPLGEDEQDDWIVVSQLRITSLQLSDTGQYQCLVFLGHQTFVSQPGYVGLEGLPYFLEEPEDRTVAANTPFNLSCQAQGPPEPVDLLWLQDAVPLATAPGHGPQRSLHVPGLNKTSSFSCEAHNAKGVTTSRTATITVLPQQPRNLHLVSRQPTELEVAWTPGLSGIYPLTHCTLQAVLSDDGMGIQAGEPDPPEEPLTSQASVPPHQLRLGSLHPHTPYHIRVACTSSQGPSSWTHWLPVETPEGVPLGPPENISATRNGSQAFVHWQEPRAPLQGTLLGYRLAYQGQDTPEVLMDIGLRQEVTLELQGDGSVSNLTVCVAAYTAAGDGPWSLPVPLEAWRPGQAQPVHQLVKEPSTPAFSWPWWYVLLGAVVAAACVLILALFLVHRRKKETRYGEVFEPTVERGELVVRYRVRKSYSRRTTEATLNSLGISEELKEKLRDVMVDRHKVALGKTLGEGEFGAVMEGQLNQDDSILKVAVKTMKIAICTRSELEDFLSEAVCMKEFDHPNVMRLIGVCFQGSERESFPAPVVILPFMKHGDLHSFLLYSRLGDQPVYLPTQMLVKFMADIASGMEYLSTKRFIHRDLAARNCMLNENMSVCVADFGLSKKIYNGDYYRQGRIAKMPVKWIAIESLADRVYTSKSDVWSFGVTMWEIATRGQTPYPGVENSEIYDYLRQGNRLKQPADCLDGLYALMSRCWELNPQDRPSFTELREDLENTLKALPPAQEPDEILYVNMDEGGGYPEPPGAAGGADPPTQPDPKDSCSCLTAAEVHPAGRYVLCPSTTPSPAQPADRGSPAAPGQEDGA

SMILES: Nc1nc(Nc2ccc3c(c2)CC[C@@H](N2CCCC2)CC3)nn1-c1cc2c(nn1)-c1ccccc1CCC2 [BGB324, reference compound]
IC50 (BaF3/TEL-AXL cells): 0.0951 ± 0.0037 µM
p-AKT level (AXL signaling pathway): significantly inhibited
p-STAT3 level (AXL signaling pathway): significantly inhibited
TGI ([1]; 50 mg/kg po bid): 92.0%

SMILES: COc1cc2ncnc(Oc3ccc(NC(=O)c4c5n(n(-c6cccc(F)c6)c4=O)CCCC5)cc3F)c2cc1OC [Compound 18]
IC50 (BaF3/TEL-AXL cells): < 0.0001 µM
AUC(0-inf) ([2]; iv, 5 mg/kg): 42.1 µg·h/mL
AUC(0-t) ([2]; iv, 5 mg/kg): 34.8 µg·h/mL
clearance ([2]; iv, 5 mg/kg): 0.123 L/h/kg
half-life ([2]; iv, 5 mg/kg): 10.4 h
AUC(0-inf) ([2]; po, 10 mg/kg): 16 µg·h/mL
AUC(0-t) ([2]; po, 10 mg/kg): 15.9 µg·h/mL
Cmax ([2]; po, 10 mg/kg): 2.97 µg/mL
Tmax ([2]; po, 10 mg/kg): 2 h
bioavailability ([2]; po, 10 mg/kg): 22.9%
half-life ([2]; po, 10 mg/kg): 3.24 h
TGI ([1]; 4 mg/kg po qd, 7 consecutive days): 89.5%
TGI ([1]; 20 mg/kg po qd, 7 consecutive days): 93.4%
body weight of tumor-bearing mice during the treatment ([1]; 4 and 20 mg/kg po qd): no significant body weight loss

SMILES: COc1cc2ncnc(Oc3ccc(NC(=O)c4c5n(n(-c6ccc(F)cc6)c4=O)CCCC5)cc3F)c2cc1OC [Compound 19]
IC50 (BaF3/TEL-AXL cells): < 0.0001 µM

SMILES: COc1cc2ncnc(Oc3ccc(NC(=O)c4c5n(n(-c6ccccc6Cl)c4=O)CCCC5)cc3F)c2cc1OC [Compound 20]
IC50 (BaF3/TEL-AXL cells): 0.007 ± 0.0042 µM
IC50 (AXL kinase): 0.0105 ± 0.0005 µM

SMILES: COc1cc2ncnc(Oc3ccc(NC(=O)c4c5n(n(-c6ccccc6C)c4=O)CCCC5)cc3F)c2cc1OC [Compound 22]
IC50 (BaF3/TEL-AXL cells): 0.0076 ± 0.0041 µM
IC50 (AXL kinase): 0.0157 ± 0.0017 µM

SMILES: COc1cc2ncnc(Oc3ccc(NC(=O)c4c5n(n(-c6cc(F)ccc6F)c4=O)CCCC5)cc3F)c2cc1OC [Compound 24]
IC50 (BaF3/TEL-AXL cells): < 0.0001 µM
AUC(0-inf) ([2]; iv, 5 mg/kg): 49.1 µg·h/mL
AUC(0-t) ([2]; iv, 5 mg/kg): 48.9 µg·h/mL
clearance ([2]; iv, 5 mg/kg): 0.102 L/h/kg
half-life ([2]; iv, 5 mg/kg): 3.38 h
AUC(0-inf) ([2]; po, 10 mg/kg): 14.2 µg·h/mL
AUC(0-t) ([2]; po, 10 mg/kg): 13.5 µg·h/mL
Cmax ([2]; po, 10 mg/kg): 1.49 µg/mL
Tmax ([2]; po, 10 mg/kg): 2 h
bioavailability ([2]; po, 10 mg/kg): 13.8%
half-life ([2]; po, 10 mg/kg): 6.77 h

More lines, now with the values ahead:

IC50 (BaF3/TEL-AXL cells): 0.0023 ± 0.0004 µM
IC50 (AXL kinase): 0.01 ± 0.0014 µM
SMILES: COc1cc2ncnc(Oc3ccc(NC(=O)c4c5n(n(-c6ccccc6)c4=O)CCCC5)c(F)c3)c2cc1OC [Compound 29]

IC50 (BaF3/TEL-AXL cells): < 0.0001 µM
IC50 (AXL kinase): 0.0134 ± 0.0008 µM
SMILES: COc1cc2ncnc(Oc3ccc(NC(=O)c4c5n(n(-c6ccccc6F)c4=O)CCCC5)c(F)c3)c2cc1OC [Compound 30]

IC50 (BaF3/TEL-AXL cells): 1.65 ± 0.444 µM
IC50 (AXL kinase): 0.0169 ± 0.0025 µM
SMILES: COc1cc2ncnc(Oc3ccc(NC(=O)c4c5n(n(-c6ccccc6)c4=O)CCCC5)cc3Cl)c2cc1OC [Compound 33]
